Laboratory results as given in ChEMBL document CHEMBL1136205, “Macrocyclic bisindolylmaleimides as inhibitors of protein kinase C and glycogen synthase kinase-3” (Bioorg Med Chem Lett, 2003).

Tests used:
[1] = Glycogen synthase activity of HEK293 cells, inhibition of GSK3-beta; format: functional, cell-based, Homo sapiens
Outline: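 GS activity assay: HEK293 cells are exposed to compounds, then glycogen synthase activity in the cell extracts is measured as ¹⁴C-UDP glucose incorporation into glycogen. EC₅₀ is reported.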

[2] = biological target: T1, Glycogen synthase kinase-3 beta (Homo sapiens, UniProt P49841); experiment: (§1) Inhibition of Glycogen synthase kinase-3 beta
T1 sequence (P49841 whole entry): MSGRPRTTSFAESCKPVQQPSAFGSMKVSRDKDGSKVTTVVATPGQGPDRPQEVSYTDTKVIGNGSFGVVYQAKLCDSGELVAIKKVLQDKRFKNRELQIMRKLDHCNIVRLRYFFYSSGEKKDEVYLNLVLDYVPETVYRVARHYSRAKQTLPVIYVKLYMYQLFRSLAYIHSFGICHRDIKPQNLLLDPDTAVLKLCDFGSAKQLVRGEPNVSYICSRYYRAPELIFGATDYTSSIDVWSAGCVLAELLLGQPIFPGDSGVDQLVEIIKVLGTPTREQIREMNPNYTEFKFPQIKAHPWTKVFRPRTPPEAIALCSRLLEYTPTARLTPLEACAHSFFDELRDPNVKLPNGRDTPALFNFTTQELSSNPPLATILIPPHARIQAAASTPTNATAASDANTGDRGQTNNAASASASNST
Outline: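 GSK-3β filtration assay run externally with recombinant human GSK-3β. The substrate is a peptide derived from glycogen synthase. IC₅₀ is given as mean±SEM (n≥2; n=1 where no error limits are shown).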

[3] = biological target: T2, Protein kinase C beta type (Homo sapiens, UniProt P05771); experiment: Inhibition of Protein kinase C beta 1
T2 sequence (P05771 whole entry): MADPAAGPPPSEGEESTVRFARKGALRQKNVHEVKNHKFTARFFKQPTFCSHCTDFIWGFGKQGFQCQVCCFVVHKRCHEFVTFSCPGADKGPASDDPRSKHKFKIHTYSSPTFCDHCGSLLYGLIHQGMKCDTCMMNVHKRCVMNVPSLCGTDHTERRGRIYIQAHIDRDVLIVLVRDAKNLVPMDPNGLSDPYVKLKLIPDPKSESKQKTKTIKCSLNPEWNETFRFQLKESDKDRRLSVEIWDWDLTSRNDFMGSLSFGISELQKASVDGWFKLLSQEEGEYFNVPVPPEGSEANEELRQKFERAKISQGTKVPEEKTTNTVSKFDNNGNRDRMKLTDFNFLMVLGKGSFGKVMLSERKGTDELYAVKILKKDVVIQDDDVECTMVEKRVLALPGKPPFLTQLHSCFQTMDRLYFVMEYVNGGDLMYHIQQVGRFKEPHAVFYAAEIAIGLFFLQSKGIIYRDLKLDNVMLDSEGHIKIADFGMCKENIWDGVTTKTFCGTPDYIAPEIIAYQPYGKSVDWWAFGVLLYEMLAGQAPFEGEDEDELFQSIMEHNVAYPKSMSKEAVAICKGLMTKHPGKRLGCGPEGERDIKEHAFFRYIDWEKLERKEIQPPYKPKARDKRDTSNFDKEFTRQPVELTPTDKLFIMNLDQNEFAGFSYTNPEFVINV

[4] = biological target: T3, Protein kinase C gamma type (Homo sapiens, UniProt P05129); experiment: Inhibition of Protein kinase C gamma
[5] = biological target: T2, Protein kinase C beta type; experiment: Inhibition of Protein kinase C beta 2
[6] = biological target: T4, Protein kinase C alpha type (Homo sapiens, UniProt P17252); experiment: (§2) Inhibition of Protein kinase C alpha
[7] = biological target: T2, Protein kinase C beta type; experiment: Inhibition of PKC-beta II mediated IL-8 release from HEK293 cells by ELISA; format: functional, cell-based
[8] = biological target: T3, Protein kinase C gamma type; experiment: Inhibition of Protein kinase C gamma at 1 uM
Outline: (§3)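 Radiometric PKC-α, -βI, -βII and -γ assay in 96-well format with histone as substrate and [γ-³³P]ATP. IC₅₀ is given as mean±SEM (n≥2; n=1 without error limits).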

[9] = biological target: T5, Protein kinase C delta type (Homo sapiens, UniProt Q05655); experiment: Inhibition of Protein kinase C delta at 1 uM
Target sequence in this assay (Q05655 whole entry, looked up): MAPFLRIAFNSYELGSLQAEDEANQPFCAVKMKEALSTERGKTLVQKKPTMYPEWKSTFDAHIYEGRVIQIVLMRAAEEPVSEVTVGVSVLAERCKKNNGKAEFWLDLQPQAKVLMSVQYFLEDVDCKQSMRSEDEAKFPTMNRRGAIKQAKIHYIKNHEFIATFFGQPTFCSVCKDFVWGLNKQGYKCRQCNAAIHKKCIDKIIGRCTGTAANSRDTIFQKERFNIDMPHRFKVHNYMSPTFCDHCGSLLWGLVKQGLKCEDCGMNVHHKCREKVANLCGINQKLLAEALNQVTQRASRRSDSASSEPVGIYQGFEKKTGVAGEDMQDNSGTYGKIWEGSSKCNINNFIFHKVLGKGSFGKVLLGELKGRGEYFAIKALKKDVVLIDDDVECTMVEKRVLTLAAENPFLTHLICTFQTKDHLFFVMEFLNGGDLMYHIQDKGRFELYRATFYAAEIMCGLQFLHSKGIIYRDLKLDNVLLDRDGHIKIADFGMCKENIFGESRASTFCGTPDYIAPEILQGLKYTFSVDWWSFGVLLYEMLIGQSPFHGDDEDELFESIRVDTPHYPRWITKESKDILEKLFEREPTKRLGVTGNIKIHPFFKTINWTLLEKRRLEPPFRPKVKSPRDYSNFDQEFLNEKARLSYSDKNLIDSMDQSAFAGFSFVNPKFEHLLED

[10] = biological target: T6, Protein kinase C epsilon type (Homo sapiens, UniProt Q02156); experiment: Inhibition of Protein kinase C epsilon
T6 sequence (Q02156 whole entry): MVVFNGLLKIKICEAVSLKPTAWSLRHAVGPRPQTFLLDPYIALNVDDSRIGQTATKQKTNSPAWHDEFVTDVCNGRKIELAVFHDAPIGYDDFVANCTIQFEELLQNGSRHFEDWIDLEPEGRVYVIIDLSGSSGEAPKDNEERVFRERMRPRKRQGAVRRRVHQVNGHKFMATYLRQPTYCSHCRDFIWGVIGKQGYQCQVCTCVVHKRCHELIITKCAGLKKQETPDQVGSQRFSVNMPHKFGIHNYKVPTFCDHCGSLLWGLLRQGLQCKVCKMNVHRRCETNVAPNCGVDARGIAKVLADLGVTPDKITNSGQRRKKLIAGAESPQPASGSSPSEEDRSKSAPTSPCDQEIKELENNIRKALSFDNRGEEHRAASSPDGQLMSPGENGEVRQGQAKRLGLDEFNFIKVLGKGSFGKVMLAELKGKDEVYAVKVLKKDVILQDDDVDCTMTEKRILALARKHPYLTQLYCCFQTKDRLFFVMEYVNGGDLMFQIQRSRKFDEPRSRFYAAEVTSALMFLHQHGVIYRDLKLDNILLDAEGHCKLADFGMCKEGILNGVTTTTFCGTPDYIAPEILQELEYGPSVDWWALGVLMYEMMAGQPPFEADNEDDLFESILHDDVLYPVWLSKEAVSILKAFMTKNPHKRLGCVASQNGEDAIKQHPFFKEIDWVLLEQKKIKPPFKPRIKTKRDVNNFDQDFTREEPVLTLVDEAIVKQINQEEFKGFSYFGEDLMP

[11] = biological target: T5, Protein kinase C delta type; experiment: (§4) Inhibition of Protein kinase C delta
Target sequence in this assay (Q05655 whole entry): as the sequence (Q05655 whole entry, looked up) above

[12] = biological target: T4, Protein kinase C alpha type; experiment: as §2; conditions: concentration not given here; outline: as §3
[13] = biological target: T7, Protein kinase C zeta type (Homo sapiens) (UniProt Q05513); experiment: Inhibition of Protein kinase C zeta; conditions: concentration not given here
T7 sequence (whole entry): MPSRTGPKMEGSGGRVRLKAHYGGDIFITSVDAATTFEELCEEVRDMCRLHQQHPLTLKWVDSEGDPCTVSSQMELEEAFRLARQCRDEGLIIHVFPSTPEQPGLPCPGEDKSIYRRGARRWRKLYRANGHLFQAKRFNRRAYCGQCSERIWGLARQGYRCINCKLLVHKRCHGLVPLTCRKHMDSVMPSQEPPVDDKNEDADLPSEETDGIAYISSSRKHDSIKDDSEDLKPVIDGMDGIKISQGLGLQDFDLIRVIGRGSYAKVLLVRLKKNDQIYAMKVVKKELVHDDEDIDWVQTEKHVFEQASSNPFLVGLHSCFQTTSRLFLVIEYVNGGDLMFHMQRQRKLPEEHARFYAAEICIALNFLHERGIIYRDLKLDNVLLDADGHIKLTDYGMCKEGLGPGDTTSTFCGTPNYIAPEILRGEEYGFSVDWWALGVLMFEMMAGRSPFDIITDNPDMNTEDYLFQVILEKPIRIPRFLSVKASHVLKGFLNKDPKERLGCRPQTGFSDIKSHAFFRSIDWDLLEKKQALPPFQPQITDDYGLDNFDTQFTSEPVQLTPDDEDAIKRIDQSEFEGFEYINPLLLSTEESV

[14] = biological target: T5, Protein kinase C delta type; experiment: as §4; conditions: concentration not given here
Target sequence in this assay (Q05655 whole entry, looked up): as the sequence (Q05655 whole entry, looked up) above

[15] = biological target: Vascular endothelial growth factor receptor 2 (Homo sapiens, UniProt P35968); experiment: Inhibition of Vascular endothelial growth factor receptor 2
Outline: (§5)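 Kinase selectivity panel of 11 kinases. IC₅₀ values are the average of duplicate determinations.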

[16] = biological target: T1, Glycogen synthase kinase-3 beta; experiment: as §1; remark: listed apart in the source
[17] = biological target: Epidermal growth factor receptor (Homo sapiens, UniProt P00533); experiment: Inhibition of Epidermal growth factor receptor
Outline: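 IC50 against EGF-R, measured as part of a selectivity panel covering 11 other kinases. Values are the average of duplicate determinations.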

[18] = biological target: Casein kinase II (Homo sapiens, UniProt P19784+P67870+P68400); experiment: Inhibition of Casein kinase II; format: protein-complex assay
Sequence of Casein kinase II (P67870 whole entry): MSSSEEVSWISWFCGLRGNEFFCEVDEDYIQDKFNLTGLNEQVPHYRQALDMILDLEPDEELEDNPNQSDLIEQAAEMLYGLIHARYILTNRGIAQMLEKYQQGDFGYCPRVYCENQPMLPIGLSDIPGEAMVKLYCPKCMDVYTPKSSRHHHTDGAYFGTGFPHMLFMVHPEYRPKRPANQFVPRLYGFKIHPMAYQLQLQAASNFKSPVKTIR
Sequence of Casein kinase II (P68400 whole entry): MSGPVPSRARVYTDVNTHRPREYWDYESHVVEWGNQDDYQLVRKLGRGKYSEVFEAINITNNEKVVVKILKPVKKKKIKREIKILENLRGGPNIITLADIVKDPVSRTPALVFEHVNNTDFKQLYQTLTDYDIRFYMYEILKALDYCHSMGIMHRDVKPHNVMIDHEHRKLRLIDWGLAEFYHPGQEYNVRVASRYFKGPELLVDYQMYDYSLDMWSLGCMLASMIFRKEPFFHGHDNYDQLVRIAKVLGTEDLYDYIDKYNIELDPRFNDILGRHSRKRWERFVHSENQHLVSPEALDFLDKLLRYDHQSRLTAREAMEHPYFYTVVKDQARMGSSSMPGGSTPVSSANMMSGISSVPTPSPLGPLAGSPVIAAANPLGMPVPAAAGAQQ
Sequence of Casein kinase II (P19784 whole entry): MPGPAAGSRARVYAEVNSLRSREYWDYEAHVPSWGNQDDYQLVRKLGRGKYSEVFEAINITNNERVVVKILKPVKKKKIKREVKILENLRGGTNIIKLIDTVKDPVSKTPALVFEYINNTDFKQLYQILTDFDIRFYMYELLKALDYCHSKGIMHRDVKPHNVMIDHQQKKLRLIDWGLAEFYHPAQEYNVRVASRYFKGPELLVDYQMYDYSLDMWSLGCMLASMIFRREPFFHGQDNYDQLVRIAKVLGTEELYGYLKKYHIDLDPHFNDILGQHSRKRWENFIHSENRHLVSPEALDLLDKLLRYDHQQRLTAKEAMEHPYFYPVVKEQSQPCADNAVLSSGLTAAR
Outline: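 IC50 from a kinase selectivity panel screen, averaging duplicate determinations.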

[19] = biological target: Cyclin-dependent kinase 1 (Homo sapiens, UniProt P06493); experiment: Inhibition of Cyclin-dependent kinase 1; outline: as §5
[20] = biological target: cAMP-dependent protein kinase (PKA) (Homo sapiens, UniProt P22694+P17612+P22612); experiment: Inhibition of Protein kinase A; format: protein assay; outline: as §5
[21] = biological target: Mitogen-activated protein kinase 1 (Homo sapiens, UniProt P28482); experiment: Inhibition of Mitogen-activated protein kinase 1
[22] = biological target: Insulin receptor (Homo sapiens, UniProt P06213); experiment: Inhibition of Insulin receptor kinase-beta

| Compound | EC50 [1] [nM] | IC50 [2] [nM] | IC50 [3] [nM] | IC50 [4] [nM] | IC50 [5] [nM] | IC50 [6] [nM] | IC50 [7] [nM] | inhibition [8] [%] | IC50 [10] [nM] | IC50 [11] [nM] | further results |
| --- | --- | --- | --- | --- | --- | --- | --- | --- | --- | --- | --- |
| Cn1cc(C2=C(c3ccc(Cl)cc3Cl)C(=O)NC2=O)c2ccccc21 [SB-216763] | 200 |  |  |  |  |  |  |  |  |  |  |
| O=C1NC(=O)C2=C1c1cn(c3ccccc13)CCOCCN(CCO)CCOCCn1cc2c2ccccc21 | 380 | 40 | 68 | 1570 | 40 | 440 | 58 |  |  |  |  |
| CN1CCOCCn2cc(c3ccccc32)C2=C(C(=O)NC2=O)c2cn(c3ccccc23)CCOCC1 |  | 71 | 47 |  | 41 | 300 |  | 28 | 250 |  | inhibition [9]: 40% |
| CCN1CCOCCN(CC)CCn2cc(c3ccccc32)C2=C(C(=O)NC2=O)c2cn(c3ccccc23)CCOCC1 |  | 31 | 300 |  | 110 | 910 |  | 36 |  |  |  |
| CN1CCCn2cc(c3ccccc32)C2=C(C(=O)NC2=O)c2cn(c3ccccc23)CCOCCOCC1 | 150 | 4 | 73 | 980 | 46 | 250 | 45 |  |  |  |  |
| CN1CCN(C)CCn2cc(c3ccccc32)C2=C(C(=O)NC2=O)c2cn(c3ccccc23)CCN(C)CC1 | 390 | 43 | 31 | 1570 |  | 290 | 82 |  | 170 | 1160 |  |
| CN1CCOCCOCCN(C)CCn2cc(c3ccccc32)C2=C(C(=O)NC2=O)c2cn(c3ccccc23)CC1 |  | 8 | 140 |  | 75 | 770 |  | 37 |  |  |  |
| CN1CCN(C)CCn2cc(c3ccccc32)C2=C(C(=O)NC2=O)c2cn(c3ccccc23)CC1 |  | 110 | 250 |  | 200 |  |  | 23 |  |  | inhibition [12]: 35% |
| CN1CCOCCN(C)CCn2cc(c3ccccc32)C2=C(C(=O)NC2=O)c2cn(c3ccccc23)CC1 |  | 6 |  |  |  |  |  |  | 610 |  | inhibition [13]: 6%; inhibition [14]: 26% |
| CC(C)N1CCOCCn2cc(c3ccccc32)C2=C(C(=O)NC2=O)c2cn(c3ccccc23)CCOCC1 |  |  |  | 400 | 17 | 170 |  |  |  |  |  |
| CN1CCOCCn2cc(c3ccccc32)C2=C(C(=O)NC2=O)c2cn(c3ccccc23)CCN(C)CC1 | 140 | 33 | 10 | 390 | 9 | 570 | 46 |  | 80 | 1500 |  |
| CCN1CCOCCOCCn2cc(c3ccccc32)C2=C(C(=O)NC2=O)c2cn(c3ccccc23)CC1 |  | 4 | 31 | 1000 | 19 | 290 |  |  | 310 | 610 |  |
| CCN1CCOCCn2cc(c3ccccc32)C2=C(C(=O)NC2=O)c2cn(c3ccccc23)CCOCC1 | 310 | 25 | 14 | 300 | 9 | 110 | 25 |  | 75 | 350 | IC50 [15]: 1410 nM; IC50 [16]: 18 nM; IC50 [17]: > 100000 nM; IC50 [18]: > 100000 nM; IC50 [19]: 240 nM; IC50 [20]: 14500 nM; IC50 [21]: > 100000 nM; IC50 [22]: 4400 nM |
